Data taken from BindingDB's records for doi:10.1021/jm300238h (Sanford-Burnham Medical Research Institute, 2012).

Target: Protease (Human immunodeficiency virus 1, UniProt Q9YQ12)
Test: Inhibition of wild type HIV1 protease by FRET assay
Procedure, shortened: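 Recombinant HIV-1 protease Q7K, desalted into 20 mM sodium acetate pH 5, apparent concentration ~50 nM (UV 280 nm). Inhibitors in DMSO, 12 concentrations, added with protease to buffer pH 4.7 (0.1 M NaOAc, 1 M NaCl, 1 mM EDTA, 1 mM DTT, 2% DMSO, 1 mg/mL BSA). Cleavage started by injecting EDANS/DABCYL peptide substrate. Ki from initial velocities fitted to the Morrison equation.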

Protease, sequence (Q9YQ12 whole entry): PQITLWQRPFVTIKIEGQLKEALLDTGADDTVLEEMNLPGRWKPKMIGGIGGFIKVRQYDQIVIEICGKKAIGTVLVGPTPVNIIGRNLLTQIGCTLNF

Question: `COc1ccc(S(=O)(=O)N(CC(C)C)C[C@@H](O)[C@H](Cc2ccccc2)NC(=O)[C@@H]2CN(c3cccc(C(C)=O)c3)C(=O)O2)cc1` [(5S)-3-(3-Acetylphenyl)-N-[(1S,2R)-1-benzyl-2-hydroxy-3-[isobutyl[(4-methoxyphenyl)sulfonyl]amino]propyl]-2-oxooxazolidine-5-carboxamide] was tested. Which Ki did it give?
Answer: 1 pM
